Test results taken from ChEMBL document CHEMBL1150666, “Antioxidant and free-radical scavenging activity of constituents of the leaves of Tachigalia paniculata” (J Nat Prod, 2002).

Tests used:
[1] = ABTS radical scavenging activity assessed as Trolox equivalent antioxidant capacity at 1 mM by spectrophotometry; assay type: physicochemical; conditions: 1000 µM
Outline: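 ABTS radical cation made from 7 mM ABTS with 2.45 mM potassium persulfate, kept dark at room temperature 12 h. Diluted in PBS pH 7.4 to A734 0.70 and equilibrated at 30 °C. Methanol sample solutions (0.3–2 mM) were added to diluted ABTS. Percent inhibition at 734 nm versus methanol blank, plotted against concentration relative to Trolox; three determinations.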

[2] = target: Xanthine dehydrogenase/oxidase (Homo sapiens, UniProt P47989); test: Inhibition of xanthine oxidase-mediated formation of uric acid by spectrophotometry
Sequence of Xanthine dehydrogenase/oxidase (P47989 whole entry): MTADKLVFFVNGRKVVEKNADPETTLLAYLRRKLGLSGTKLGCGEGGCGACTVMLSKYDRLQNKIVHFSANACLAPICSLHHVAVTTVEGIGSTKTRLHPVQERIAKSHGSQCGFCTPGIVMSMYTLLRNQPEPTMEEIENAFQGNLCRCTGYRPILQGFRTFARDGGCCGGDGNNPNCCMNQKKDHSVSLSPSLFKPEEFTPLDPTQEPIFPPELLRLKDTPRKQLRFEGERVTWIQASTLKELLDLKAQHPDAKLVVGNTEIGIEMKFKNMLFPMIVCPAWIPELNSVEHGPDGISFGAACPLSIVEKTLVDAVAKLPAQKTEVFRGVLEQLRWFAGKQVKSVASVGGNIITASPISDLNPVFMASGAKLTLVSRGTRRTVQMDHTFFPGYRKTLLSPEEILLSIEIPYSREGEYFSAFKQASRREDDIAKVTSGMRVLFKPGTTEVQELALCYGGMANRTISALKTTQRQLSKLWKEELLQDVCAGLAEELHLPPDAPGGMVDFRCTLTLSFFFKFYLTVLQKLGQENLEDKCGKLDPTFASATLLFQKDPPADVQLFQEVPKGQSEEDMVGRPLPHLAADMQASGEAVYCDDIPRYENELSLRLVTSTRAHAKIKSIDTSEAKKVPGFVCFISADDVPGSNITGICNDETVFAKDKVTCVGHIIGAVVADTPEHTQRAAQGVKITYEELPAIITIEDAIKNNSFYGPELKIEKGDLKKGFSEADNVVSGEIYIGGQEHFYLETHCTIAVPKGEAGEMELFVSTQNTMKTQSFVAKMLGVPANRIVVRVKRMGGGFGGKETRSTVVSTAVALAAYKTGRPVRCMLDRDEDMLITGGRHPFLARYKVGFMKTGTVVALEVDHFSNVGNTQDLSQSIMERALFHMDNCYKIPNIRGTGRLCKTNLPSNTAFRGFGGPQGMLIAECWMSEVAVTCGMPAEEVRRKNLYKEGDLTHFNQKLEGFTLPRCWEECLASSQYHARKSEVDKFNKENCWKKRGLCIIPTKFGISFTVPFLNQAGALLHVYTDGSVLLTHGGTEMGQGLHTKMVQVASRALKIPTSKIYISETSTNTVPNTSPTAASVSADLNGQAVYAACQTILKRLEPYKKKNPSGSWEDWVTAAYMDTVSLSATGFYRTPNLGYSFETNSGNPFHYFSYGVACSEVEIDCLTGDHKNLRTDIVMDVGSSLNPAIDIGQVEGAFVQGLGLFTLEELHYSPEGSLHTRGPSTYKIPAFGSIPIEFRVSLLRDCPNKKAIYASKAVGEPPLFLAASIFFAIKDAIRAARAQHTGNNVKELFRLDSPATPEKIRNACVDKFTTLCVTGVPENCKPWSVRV
Outline: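 Xanthine 100 μM in 0.1 M phosphate buffer pH 7.8 with 0.04 units/mL XOD, incubated 10 min at room temperature. Compounds added at several concentrations before enzyme; IC50 from regression lines.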

SMILES	Activity [1] [mM]	IC50 [2] [µM]
COC(=O)c1cc(O)c(O)c(O)c1 [GALLIC ACID METHYL ESTER]	1.154	15.5
O=c1c(O[C@@H]2O[C@H](CO)[C@@H](O)[C@H](O)[C@H]2O)c(-c2ccc(O)c(O)c2)oc2cc(O)cc(O)c12 [ISOQUERCETIN]	0.757	> 50
COc1ccc(C=O)cc1O [ISOVANILLIN]	0.144	> 50
O=c1c(O)c(-c2ccc(O)c(O)c2)oc2cc(O)cc(O)c12 [QUERCETIN]	2.6	–
C[C@@H]1O[C@@H](Oc2c(-c3ccc(O)c(O)c3)oc3cc(O)cc(O)c3c2=O)[C@H](O)[C@H](O)[C@H]1O [QUERCITRIN]	0.854	14.7

Other lines, results leading:

Activity [1] [mM]	IC50 [2] [µM]	SMILES
1.42	6.13	C[C@@H]1O[C@@H](OC[C@H]2O[C@@H](Oc3cc(O)c4c(=O)c(O)c(-c5cc(O)c(O)c(O)c5)oc4c3)[C@H](O)[C@@H](O)[C@@H]2O)[C@H](O)[C@H](O)[C@H]1O
1.62	6.52	O=c1c(O)c(-c2cc(O)c(O)c(O)c2)oc2cc(O[C@@H]3O[C@H](CO[C@@H]4O[C@H](CO)[C@@H](O)[C@H](O)[C@H]4O)[C@@H](O)[C@H](O)[C@H]3O)cc(O)c12
1.1	26.3	O=c1c(O[C@@H]2O[C@H](CO)C(O)[C@H](O)[C@H]2O)c(-c2ccc(O)c(O)c2)oc2cc(O)cc(O)c12 (single isomer, unassigned) [ISOQUERCETIN]
0.713	31.5	O=C/C=C/c1ccc(O)c(O)c1 [CAFFEOYL ALDEHYDE]
0.855	29.6	COC(=O)c1ccc(O)c(O)c1 [METHYL PROTOCATECHUATE]
0.147	> 50	COC(=O)c1ccc(O)cc1 [METHYLPARABEN]
